System: MS2 coat protein
Experiment: apparent Kd, MS2 coat protein; higher = weaker binding; RNA-MaP array; FMN 200 µM where present
Procedure, shortened: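 Green signal was scaled to red-channel RNA signal and control-cluster median Fmax, and the apparent Kd was taken as the median of filtered per-cluster binding-curve fits. The binding series used SNAP-549-labelled MS2 coat protein from 0.7 or 1.5 nM, doubling to 3 µM, on designs transcribed by stalled E. coli RNA polymerase on Illumina sequencing-chip clusters. Each series ran without and then with constant ligand in 100 mM Tris-HCl pH 7.5, 80 mM KCl, 4 mM MgCl2, BSA, DTT, yeast tRNA and Tween-20.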

[1] = designed as: OFF switch for flavin mononucleotide, no ligand
[2] = ligand present: flavin mononucleotide, designed as: OFF switch for flavin mononucleotide
[3] = designed as: ON switch for flavin mononucleotide, no ligand
[4] = ligand present: flavin mononucleotide, designed as: ON switch for flavin mononucleotide

Sequence	apparent Kd [1] [nM]	apparent Kd [2] [nM]	apparent Kd [3] [nM]	apparent Kd [4] [nM]
AUUUUGUGAGGAUAUGUGGCUUCGAUCGUAAAAUCGAGGCUACAGAAGGCACAUGAGGAUCACCCAUGUUCCUA	19	205	–	–
UAUCAAUUUAUGGGAUUAGAUUAUGAGGAUAUCAUUUUUUUAUACAUGAGGAUCACCCAUGUUUCUGAGAAGGCAUAAUUAAUA	–	–	16.9	6.29
CUGUACAUAGGAUAUAGUUGUUUUUACAUGAGGAUCACCCAUGUUACUCCUCUCUCUCUUCUAGAAGGAUGUUUUU	79.8	58.4	–	–
GCCAGAGCAGGAUAUUCAAUAUCACACAUGAGGAUCACCCAUGUCUAUCGAAAGAUAGAGGGAGAAGGGCUCUGGC	64.3	18.3	–	–
AGAUGUGAACAUGAGGAUCACCCAUGUGACUAGGUUUAUUUCAGAAGGCAUUUAUAGAGAUUAUAUGAGGAUAUGAAGUUUUAA	–	–	12.4	6.45
UGUUGUAUUACAGGAUAUCUAUUAGCUUUAUUUAGAGAAGGGUAUUCACAUGAGGAUCACCCAUGUAUAUACGAGGAAGUUGUG	–	–	46.1	50.1
GGUGCACGCACAGGAUAUCCGGCGGCGCUCGUCGGAGAAGGGUGACAUGAGGAUCACCCAUGUACGUGCAACUCAGUUUGAGUG	–	–	42.5	33.9
GUCAGCUCGUGAGGAUAUACAUCACUGCGAAAGCAGUGUAUUAAGAUCACAUGAGGAUCACCCAUGUAGAAGGCACGAGCUGAU	43.7	626	–	–
GGCUCAUUUACAUUAAUGUGCAGACAGGAUAUCCACCGCGGUUCCUACAUGAGGAUCACCCAUGUGGAGAAGGGUCGCUAAUGG	29.1	72.2	–	–
AAGAGCGAUUCUCCCUUCCUACAUGAGGAUCACCCAUGUACGAGAAGGCGCCGUUUAUACAACGGUGAGGAUAUCGUGCGUUAC	4.49	4.7	–	–
UUAACAUGCUUAGGAUAUCGGAUUUUUUUUUUUCGAGAAGGAAGAUUCUUUUUUUUUUACAUGAGGAUCACCCAUGUUUAUUUU	10.2	5.78	–	–
AGAAACUACGAGAAGGACAUGUGGUCCUUCAGUUACAUGAGGAUCACCCAUGUAGGAUAUAAAAGUUUCAGGAUCGUGAGAUCA	6.78	7.1	–	–
UAAAUGUCAGGAUAUUGUUAAUUUAGUUGUUUGUAUUAGUUCGAGAAGGGACAUGAGGAUCACCCAUGUUGUUU	28.9	31.1	–	–
CGGCGCUGUCGAGAGGAUAUGCGGUGAUGGACAUGAGGAUCACCCAUGUUAGCGAUAGCAUUACGGUAGAAGGCUCUAUAGUUGC	–	–	362	93.2
CCAGAGGUCACAGGAUAUGACUCGUCCAAAUGGUCAGAAGGGUGAAUCACAUUAUGUAUACAUGAGGAUCACCCAUGUCCUACG	–	–	93.2	498
CAGUACUGAGGAUAUACAUGAGGAUCACCCAUGUGUCUAAGGUAGGAUACUACCAUUAGUAGAAGGCAGUACUG	12.4	18.1	–	–
ACCUGCCGUGGCACGGUAGUACCGGAGGAUAUCCGCGUCGGUCAUGACAUGAGGAUCACCCAUGUGGAGAAGGCUGGUUUGUCC	11.9	24.8	–	–
UAUAUAAUAAGAGCUGGAAACUCAACAUGAGGAUCACCCAUGUAGGAUAUCAGCACGAUAAGUGCUGAGAAGGACAACCAGCUC	19.9	23.3	–	–
ACUUAUGAAGGAUAUACUAGCGACAUGCGCUCAACACGCGCACAUGAGGAUCACCCAUGUAGAAGGUCAAACAU	23.1	22.1	–	–
GGAUAGGACAGAGGAUAUACGUGCUAGAGAUACUAGCAAAAUUUCCUUACAUGAGGAUCACCCAUGUAGAAGGCUGUCCUAUCG	5.79	12.7	–	–
GGUCGUCACAUCUACAUGAGGAUCACCCAUGUCAAAAGACAUGAGGAUAUGCAUCCUAAUUGGAUGCAGAAGGCAUGGACGACC	–	–	1280	66.8
AAACCGUGUGGAGGAUAUGCAGUUGAGGUGAGGUAGCAACUCUAUACGACAGCAGAAGGCCACAUGAGGAUCACCCAUGUAGGU	489	158	–	–
AUUAGACAUGAGGAUCACCCAUGUAGGCAGUCAUGAGGAUAUGGACAAGGUGCUCAAGGUCCAGAAGGCAUACGCC	–	–	29.3	18.5
AUCAGCUCGUCAGGAUAUACGUCACUGCGUCAGCCGUGUGGUAAGAUCACAUGAGGAUCACCCAUGUAGAAGGGACGAGCUGAU	16.6	247	–	–

Sequence	apparent Kd [1] [nM]	apparent Kd [2] [nM]	apparent Kd [3] [nM]	apparent Kd [4] [nM]
GCUGGACGAGGAUAUAUAUGACGUGCUUCGGCACGAAGGUCACAUGAGGAUCACCCAUGUAGAAGGUGUCCAGC	30.7	106	–	–
AAUUAUUGAUGAGGAUAUUGUGGUGAAACACGACGAGAAGGCAUAUGUCACAUGAGGAUCACCCAUGUGAGCCUUGUGCAUAUA	19.9	18.9	–	–
UUUGCAUUCCGAGGAUAUUCAUAUAAUAAAUAAACAUGAGGAUCACCCAUGUGGCGAAAGCCUAGGGAGAAGGCGGUUUGCUUU	–	–	139	25.7
GAGCGGGAAACAUGAGGAUCACCCAUGUAGUAAAUCCUCACGUAGGAUAUGCACACGAGAAGUGUGCAGAAGGGCGACCCGGUC	79.6	183	–	–
GGUACUCAAAGAGUACCAAUACGAACAUGAGGAUCACCCAUGUAGGAUAUGCUAUCGAAACGAUAGCAGAAGGACAUGUGCCUU	26.4	218	–	–
UCACGGCAUGUAGGAUAUGCAUAGCAUUGCUAUGCAGAAGGACAUGAGGAUCACCCAUGUAUGUAUUCCAUACUAUUCCCGUGU	7.42	14.8	–	–
AUAUUGUGAGGAUAUGAACUUAGUAUCGAAACAUACUAAGUUCAGAAGGCACAUGAGGAUCACCCAUGUUUCUC	68.6	430	–	–
UGUUGUUCAGGAUAUGAUGUAUAAUACAUGAGGAUCACCCAUGUAGGUCCUGAUUUGGCGUCAGAAGGGAAUGUUG	27.7	31	–	–
UCUCAGUCAGGAUAUCGUUAAUUUAAUUGUUUGUAUUAGUUCGAGAAGGGACAUGAGGAUCACCCAUGUACUCA	34	94.6	–	–
CCAUAAAAGAUCCAAAAUUACAACAUGAGGAUCACCCAUGUGCAGGAUAUCGUGACAGUGAAGUACGAGAAGGGCAGACACUGC	197	208	–	–
GCGGAUCUAGGAUAUACAUGAGGAUCACCCAUGUAAACUCUCUUGGAUGACUACUAUUGUAGAAGGAGAUAAGC	25.4	41	–	–
CCACGACCGGAGAAGGCAGUUUGUGGGCCUGUUCCUGUCGGAUACAUGAGGAUCACCCAUGUACCUGAGGAUAUCUGGUCGCAG	5.52	6.07	–	–
CCUCCCUGAGGAUAUCCACCCUCAUACAUGAGGAUCACCCAUGUUCAUCCGUGGCUACCCGGAGAAGGCAGCUCUC	44.9	41.8	–	–
ACAUACAUUCGAGGAUAUCGGUGAUUAAUUUUACGAGAAGGCGAUAUAAGAUAUAAUAUUUUAGACAUGAGGAUCACCCAUGUA	–	–	25.5	22.9
UAGAAGUCAGGAUAUGCUGCUCGUCACUUGCGUGAUGAGUAGCAGAAGGGACAUGAGGAUCACCCAUGUAAAGA	57.4	79.9	–	–
UAUGUGUCAGGAUAUUAGUAGUAUAUAGAUAUAUAUAUUACUGAGAAGGGACAUGAGGAUCACCCAUGUACCUU	16.5	19.1	–	–
CAGGUAGACUGAGGAUAUACAAUAAACAGCUAGUCUAUCUAGCUGCCUACAUGAGGAUCACCCAUGUAGAAGGCAGUCUGCCUG	16.2	16.6	–	–
ACUGUCCGAGAGAAGGGAACAUGAGGAUCACCCAUGUUACCUCACCUGGUGACGGAACUCCAAGUUCAGGAUAUCUCGAGCGGC	4.85	5.98	–	–
UUUUUAUUUGUAGGAUAUGGAGACAUGAGGAUCACCCAUGUAUGAUAAGAUAAAUUAUGAUGUGGCCAGAAGGAUAUUAUUUUU	–	–	87.1	119
GGUACCUUUACAGGAUAUGCUAGCCUUUGGUUAGCAGAAGGGUGAUACAUGAGGAUCACCCAUGUGGUGCCAGGGCGUGAGCCC	–	–	79.2	447
ACAUGAGGAUCACCCAUGUGAUGAUCUUCCAUGUCAUAUUUCAGAAGGCUCGCAUGUUUAAUGAGAGAGGAUAUGGAAUAUGCG	701	386	–	–
GUGAAACAUGAGGAUCACCCAUGUGAGGAUAUGUUUUAGUAAUGAUGAAAGUAAAUCUACAGAAGGCACAAUGG	75.8	117	–	–
GAAUAUUAGCAAGGAUAUCGGCUUACUAUAACUUUAUGCCCUGGGACAUGAGGAUCACCCAUGUACGAGAAGGUGCUUACUACA	18.9	29.4	–	–
UUUAUAAAGGUAGGAUAUUGUAUUAUAAUUAAAUAAGAAGGAUCACACAUGAGGAUCACCCAUGUAUGAGGAUCACCCAUGUAU	15.7	14.4	–	–

Source: the EternaBench riboswitch data
